Experimental data reported in ChEMBL document CHEMBL1833874, “Α-pyrones and diketopiperazine derivatives from the marine-derived actinomycete Nocardiopsis dassonvillei HR10-5” (J Nat Prod, 2011).
In brackets after ≈: the same amount, converted by molar mass.

What was measured:
[1] = system: HL-60; experiment: Cytotoxicity against human HL60 cells after 72 hrs by MTT assay; format: functional, cell-based; conditions: HL-60, 72 h
Summary of the method: (§1)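 HL-60 cells were assayed by MTT and A549 cells by SRB. Read-out is IC50, given in μM.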

[2] = system: A549; experiment: Cytotoxicity against human A549 cells after 24 hrs by SRB assay; format: functional; summary of the method: as §1
[3] = system: Bacillus subtilis; experiment: Antibacterial activity against Bacillus subtilis by agar dilution method; format: functional
Summary of the method: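 Agar dilution, with the same panel also run against E. coli, A. aerogenes, P. aeruginosa, S. aureus and C. albicans. Read-out is the MIC, given in μM.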

| Compound | IC50 [1] [µM] | IC50 [2] | MIC [3] [µM] |
| --- | --- | --- | --- |
| COc1ccc(/C=c2/c(OC)n/c(=C\c3ccccc3)c(=O)n2C)cc1 [NOCAZINE B] | ≥ 100 | >=100 uM |  |
| CC/C=C(\C)c1ccc(CC)c(=O)o1 [NOCAPYRONE E] | ≥ 100 | >=100 uM | 26 (≈ 5 µg/mL) |
| COc1ccc(/C=c2\nc(OC)/c(=C/c3ccc(OC)cc3)n(C)c2=O)cc1 [NOCAZINE A] | ≥ 100 | >=100 uM |  |
| CCc1ccc(/C(C)=C/[C@H](C)O)oc1=O [NOCAPYRONE G] | ≥ 100 | >=100 uM | 12 (≈ 2.5 µg/mL) |
| OC[C@@H]1COC(c2ccccc2O)=N1 [NOCAZOLINE A] | ≥ 100 | >=100 uM |  |
| CC/C=C(\C)c1ccc(C)c(=O)o1 [NOCAPYRONE F] | ≥ 100 | >=100 uM | 14 (≈ 2.5 µg/mL) |
| COc1ccc(/C=C2/C(=O)N[C@@H](Cc3ccccc3)C(=O)N2C)cc1 [NOCAZINE C] | ≥ 100 | >=100 uM |  |
